Screens from PubChem.
miR122 inh: inhibitors of miR-122 in Huh7 cells; Huh7 miR-122 Renilla luciferase sensor, 48 h; neutral wells = 0, positive control = 100; activation (reporter increase), % at 12.5 µM; 0.3% of 340,000 active; AID 602342;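 active = mean replicate activation score at least 90 and every replicate individually at or above 90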;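 also: higher luciferase means less miR-122 activity so hits act as miR-122 inhibitors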
GSIS activator: GLuc luminescence reporter in INS-1E cells, primary screen for activators of glucose-dependent secretion of insulin | 0.61% of 370,000 active | activation, % at 16.6 µM | AID 743287 | INS-1E GLuc reporter insulin secretion, 2-3 h;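 active = lowest replicate activation of at least 40%, so every replicate reaches that level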;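 also: 0% = median of neutral control wells and 100% = median of IBMX positive control wells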
Env fusion inh: HIV envelope-mediated fusion inhibition; HeLa-JRFL Env/CEM21 cell fusion, luciferase; inhibition, % at 12.3 µM; 1.1% of 360,000 active; AID 651610;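 active = mean replicate inhibition score of at least 50 and every replicate individually at or above 50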;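 also: 0% = plate neutral controls and 100% = maraviroc near 300 nM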
CFTR F508del cor: correctors of CFTR F508del function in bronchial epithelial cells; CFBE cells, YFP halide quenching; stimulated with forskolin plus potentiator P3; % fluorescence drop versus neutral controls; activity (quench increase), % at 7.58 µM; 0.36% of 350,000 active; AID 720511;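 active = mean added fluorescence quench of at least 8% versus neutral control, with both replicates also reaching 8%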;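 also: cells transiently co-express mutant CFTR-F508del with the halide-sensitive YFP; corrector assay measuring rescue of mutant channel to the surface after 24 h compound exposure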
Cneo AK release: Cryptococcus neoformans lysis via adenylate kinase release. AID 651654. lysis activity, % at 15 µM. 0.2% of 360,000 active. C. neoformans lysis, adenylate kinase release luminescence, 4 h; normalised: neutral wells 0, clomiphene wells 100;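 active = mean lysis activity across replicates of at least 80%, whatever share of replicates individually reach that level; inactive = mean lysis activity below 80%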
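Test system: log-phase Cryptococcus neoformans yeast cells. Input: 5 × 10^6 yeast cells/mL. Medium: fresh YPD growth medium. Doses: single dose. Incubation: static 4 h at 37 °C with compound, 1 h detection. Measured by: luminescent adenylate kinase detection reagent. Read-out: signal increase indicating cell lysis. Benchmarks: Clomiphene.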
Ecoli rRNA inh: inhibitors of bacterial rRNA selective over humanized ribosomes; E. coli WT GFP vs humanized-ribosome RFP mutants, fluorescence, 24 h; active compounds read low; DMSO median 0, no signal -100; 1.6% of 350,000 active; AID 720706; GFP signal change (wild-type ribosome), % (concentration not given with the values);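 active = significant combined selectivity score with lowered wild-type GFP, culture density cut under 30%, mutant RFP and density less affected; inactive = any of these conditions unmet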
* = called active by the depositor; ? = inconclusive; . = no result shown; [ ] = dose if it differs, or a comment. Hits are enriched below; roughly 3.1% of the tested compounds scored in any of these assays.

SMILES	miR122 inh	GSIS activator	Env fusion inh	CFTR F508del cor	Cneo AK release	Ecoli rRNA inh
CC(=O)N1N=C(c2ccccc2)OC12CCCC2	.	-2.7	5.2	-0.5	.	5.8
O=C(CN1c2ccccc2Sc2ccccc21)NNC(=O)Nc1cccc(Cl)c1	112.7*	.	22.4	-0.3	-2.2	.
C/C=C/c1ccc([C@@H]2[C@@H](CNC(=O)c3ccccc3)N(C(C)=O)[C@H]2CO)cc1	-7.1[16.7 µM]	2.2	.	-1.0	80.6*	-3.8
CCN(CC)S(=O)(=O)c1ccc(Oc2ccc(S(=O)(=O)N(CC)CC)cc2)cc1	0.8	.	61.9*	.	-2.7	.
COc1ccccc1CNC(=O)C[C@H]1CC[C@@H]2[C@H](COC[C@@H](O)CN2Cc2cccc(-c3ccncc3)c2)O1	2.1[16.7 µM]	-0.6	-12.5[16.7 µM]	3.0	-1.1	-8.6
CCOc1ccc(S(=O)(=O)/N=C(/Nc2ccc(C)c(S(=O)(=O)N3CCOCC3)c2)c2ccccc2)cc1	106.6*	-18.0	.	-4.2	-0.7	-4.2
CC(=O)c1c(C)[nH]c(C(=O)OCCCCN2C(=O)c3ccccc3C2=O)c1C	-33.6	.	97.8*	.	1.1	.
O=[N+]([O-])c1cc(-c2nnc(N3CCOCC3)c3ccccc23)ccc1N1CCOCC1	.	23.3	13.6	2.0	.	-35.3*
COc1ccc(-c2cncnc2-c2ccc(OC)cc2O)cc1	.	23.2	?	-0.2	-0.7	-6.8
CO[C@H](CN(C)C(=O)c1ccccc1F)[C@@H](C)CN([C@@H](C)CO)S(=O)(=O)c1ccccc1	.	6.0	.	2.7	-2.7	-2.6
COc1cc2c(cc1OC)C(c1cccs1)N(C(=O)C(C)C)CC2 (centres undefined)	-3.2	.	-72.4	.	-1.8	.
COC(=O)C[C@@H]1C[C@H]2c3cc(NC(=O)Nc4ccc(F)cc4)ccc3O[C@H]2[C@H](CO)O1	-2.1[16.7 µM]	2.0	13.9[16.7 µM]	0.8	-2.1	-7.4
Cc1ccc(COc2ccccc2-c2cc(C(=O)N/N=C/c3cccnc3)[nH]n2)cc1	.	7.7	-189.9	9.7*	.	-4.6
C[C@@H]1CCCCO[C@H](CN(C)S(=O)(=O)c2cccs2)[C@@H](C)CN([C@H](C)CO)C(=O)c2cc(NS(C)(=O)=O)ccc2O1	4.8[16.7 µM]	1.7	8.8[16.7 µM]	-1.5	-2.3	-0.9
COc1ccc(S(=O)(=O)N2CCCc3nc(C)c(C)cc32)cc1	.	.	6.7	-2.3	.	-14.7*
Cc1ccc(S(=O)(=O)N(C)C[C@@H]2Oc3ccc(NC(=O)Cc4ccccc4)cc3C(=O)N([C@H](C)CO)C[C@@H]2C)cc1	1.7[16.7 µM]	-7.5	.	1.4	-0.8	2.2
O=C(Nc1ccc(F)cc1)N1[C@H](CO)[C@H]2c3ccccc3NC[C@H]21	-28.6[16.7 µM]	5.7	.	-2.3	-2.0	0.9
COC(=O)[C@@]1(Cc2ccccc2)[C@H]2C(=O)N(Cc3ccccc3)C(=O)[C@H]2[C@H]2CN=C(SCc3ccccc3)N21	-1.0	-25.5	76.1*	1.9	6.7	-13.1
O=C(c1ccc(C(F)(F)F)cc1)N(CCCn1ccnc1)C(c1ccccn1)c1nc2ccccc2[nH]1 (centres undefined)	4.5	2.3	64.7*	-5.2	-1.6	5.5
O=C(NN1C(=O)C2C3C=CC(O3)C2C1=O)c1cccc(Br)c1 (centres undefined)	3.9	78.2*	6.7	1.3	-1.9	3.8
COc1cc(OC)c2c(-c3cccc(-c4ccc(OC(F)(F)F)cc4)c3)cc(=O)oc2c1	-9.2	0.4	8.7	2.3	2.7	12.0
c1coc(-c2nc3ccccc3s2)c1	1.6	-8.1	-29.0	11.3*	-2.3	10.5
O=C(NC(=S)N1CCc2ccccc21)c1ccc(Br)o1	.	-11.4	17.6	2.7	.	-42.5*
C[C@@H]1CN([C@@H](C)CO)C(=O)c2cccc(NS(C)(=O)=O)c2O[C@H]1CN(C)Cc1ccc(C(=O)Nc2ccccc2N)cc1	.	17.9	.	-1.0	.	-0.7
CCCCn1nc2cc(C(=O)NCCc3ccc(C)cc3)ccc2c1OCC	0.4	-61.0	2.2	-2.0	0.4	-38.4*
